Screening results (PubChem BioAssay)
Rows were chosen to be rich in hits. Some 2.8% of all compounds tested hit in one or more screens of this group.
EBI2 block = antagonists of human EBI2 receptor; P32249; EBI2 beta-arrestin recruitment, luminescence, 7a,25-OHC stimulated; inhibition, % at 5 µM; 360,000 tested, 0.81% active; AID 651636; in the data active = inhibition above about 38%;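 also: enzyme fragment complementation signal reports receptor beta-arrestin coupling in cells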
MC4R ag barr = human MC4R agonism via beta-arrestin; U2OS MC4R beta-arrestin complementation, luminescence; percent of melanotan II response, DMSO zero; 360,000 tested, 0.98% active; P32245; AID 540308; activation, % at 8.9 µM;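 active = activation above a per-plate cutoff, the mean activation of sample wells on that plate plus 3 SD, cut at about 8% in these data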
Target sequence (P32245 whole entry, looked up): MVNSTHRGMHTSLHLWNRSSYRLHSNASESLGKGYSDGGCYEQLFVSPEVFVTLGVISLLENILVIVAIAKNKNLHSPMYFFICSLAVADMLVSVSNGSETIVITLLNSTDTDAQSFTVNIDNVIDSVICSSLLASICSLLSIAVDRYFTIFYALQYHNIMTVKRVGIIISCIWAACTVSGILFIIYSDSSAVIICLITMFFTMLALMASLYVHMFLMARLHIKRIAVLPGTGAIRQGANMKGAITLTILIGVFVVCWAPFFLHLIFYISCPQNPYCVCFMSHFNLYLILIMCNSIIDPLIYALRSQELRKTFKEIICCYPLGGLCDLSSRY
m5-HT2A agonist = activates the mouse 5-HT2A serotonin receptor. activation, % at 7.6 µM. CHO-K1 mHTR2A beta-arrestin complementation, luminescence; percent of 30 µM serotonin response. P35363. 360,000 tested, 0.66% active;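 active = activation above a run cutoff, the mean activation of all tested compounds plus 3 SD, cut at about 14% in these data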
MC4R antagonist = human MC4R antagonism in cAMP assay | P32245 | MC4R-expressing cells, MTII-stimulated cAMP, LANCE TR-FRET | inhibition, % at 6.5 µM | 360,000 tested, 0.48% active;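 active = inhibition above its plate's cutoff, the mean of tested wells on that plate plus 3 SD, cut at about 29% in these data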
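System: U2OS-MC4R stable cell line; Technique: Eu-cAMP/anti-cAMP TR-FRET, emission 671 nm; Repeats: single well per compound; Also added: Melanotan II; Dosing: one concentration, 6.5 µM nominal; Schedule: 30-min compound, 1-h challenge, 1-h detection, room temperature.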
EBI2 antag conf = confirmation of human EBI2 receptor antagonists; shares compounds with EBI2 block; EBI2 beta-arrestin luminescence, 7a,25-OHC antagonism; inhibition, % at 5 µM; 2,400 tested, 29% active; AID 651997;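 active = inhibition of at least 50%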
EBI2 ag = EBI2 agonism counter-screen. AID 652000. shares compounds with EBI2 block. EBI2-expressing cells, agonist mode, luminescence, 60 min; 0% vehicle, 100% 7α,25-dihydroxycholesterol control. 2,400 tested, under 10 active. activation, % at 5 µM;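 active = activation of at least 50%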
bGal counter = beta-galactosidase inhibition counter-screen. 2,400 tested, 1% active. AID 652176. purified beta-galactosidase, luminescent Galacton Star, 15 min. shares compounds with EBI2 block. inhibition, % at 5 µM;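 active = replicate-average signal at least 3 plate SD below neutral wells, shown as high inhibition, flagging enzyme-inhibiting false positives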;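 also: higher means stronger loss of beta-gal luminescence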
Numbers stand for hits.

For CCc1nnc(NC(=O)Cn2c(=O)oc3ccccc32)s1 the results were EBI2 block inactive, MC4R ag barr inactive, m5-HT2A agonist inactive and MC4R antagonist inactive.
For COc1cccc(N2CCN(C(=O)c3cc4cc(Cl)ccc4[nH]3)CC2)c1 the results were EBI2 block 51, MC4R ag barr inactive, m5-HT2A agonist inactive, MC4R antagonist inactive, EBI2 antag conf inactive, EBI2 ag inactive and bGal counter inactive.
Cc1ccc(CN2CC(C(=O)Nc3ccc(S(=O)(=O)N4CCCCC4)cc3)CC2=O)cc1 (configuration not stated) was read as EBI2 block 50, MC4R ag barr inactive, m5-HT2A agonist inactive, MC4R antagonist inactive, EBI2 antag conf inactive, EBI2 ag inactive and bGal counter inactive.
Screening CC(C)(C)c1ccc(/C=C/C(=O)N2CCN(c3ncccn3)CC2)cc1 returned EBI2 block 65, MC4R ag barr inactive, m5-HT2A agonist inactive, MC4R antagonist inactive, EBI2 antag conf 61, EBI2 ag inactive and bGal counter inactive.
`CC(=O)CSc1nc2ccc(Nc3nc(N4CCOCC4)nc(N4CCOCC4)n3)cc2s1` gave EBI2 block 44, MC4R ag barr inactive, m5-HT2A agonist inactive, MC4R antagonist inactive, EBI2 antag conf inactive, EBI2 ag inactive and bGal counter inactive.
`CC1=C(C(=O)N(C)C)CC(CC(=O)NC(c2ccccc2)c2ccccc2)C(=O)N1CCCN1CCCC1=O` (configuration not stated) gave EBI2 block inactive, MC4R ag barr inactive, m5-HT2A agonist inactive and MC4R antagonist inactive.
For Nc1ccc(C(=O)NNC(=O)C2COc3ccccc3O2)cc1[N+](=O)[O-] (configuration not stated) the results were EBI2 block inactive, MC4R ag barr inactive, m5-HT2A agonist inactive and MC4R antagonist inactive.
COCCN1C[C@@H](CO)O[C@@H](n2cnc3c(NC4CCCC4)ncnc32)C1 was read as EBI2 block inactive, MC4R ag barr inactive, m5-HT2A agonist inactive and MC4R antagonist inactive.
`Cn1c(=O)c2c(nc(Oc3ccccc3Cl)n2C)n(C)c1=O` gave EBI2 block inactive, MC4R ag barr inactive, m5-HT2A agonist inactive and MC4R antagonist inactive.
For Cc1cc(C)c(S(=O)(=O)N2CCN(C(=O)c3ccc(-n4cncn4)c([N+](=O)[O-])c3)CC2)c(C)c1 the results were EBI2 block 72, MC4R ag barr inactive, m5-HT2A agonist inactive, MC4R antagonist inactive, EBI2 antag conf inactive, EBI2 ag inactive and bGal counter inactive.
For Cc1ccc(/C=N/NC(=O)CNC(=O)c2ccc(S(=O)(=O)N(C)C)cc2)cc1 the results were EBI2 block 45, MC4R ag barr inactive, m5-HT2A agonist inactive, MC4R antagonist inactive, EBI2 antag conf inactive, EBI2 ag inactive and bGal counter inactive.
`Cc1ccc(C(=O)NC(=S)NCc2ccco2)cc1` gave EBI2 block inactive, MC4R ag barr inactive, m5-HT2A agonist inactive and MC4R antagonist inactive.
For CC[C@@H]1C(c2ccccc2)=NN(c2ccc(Br)cc2)[C@H]1C(=O)N1CCOC1=O the results were EBI2 block inactive, MC4R ag barr inactive, m5-HT2A agonist inactive and MC4R antagonist inactive.
Clc1ccc(-c2csc3ncnc(N4CCc5ccccc5C4)c23)cc1 was read as EBI2 block 44.4, MC4R ag barr inactive, m5-HT2A agonist inactive, MC4R antagonist inactive, EBI2 antag conf inactive, EBI2 ag inactive and bGal counter inactive.
Screening O=C(c1cc2ccccc2o1)N1CCN(S(=O)(=O)c2ccc(F)c(F)c2F)CC1 returned EBI2 block 88.8, MC4R ag barr 8.2, m5-HT2A agonist inactive, MC4R antagonist inactive, EBI2 antag conf 71.2, EBI2 ag inactive and bGal counter inactive.
For CC1(C)Cc2c(C#N)c(SCCC#N)nc(N3CCOCC3)c2CS1 the results were EBI2 block 69.5, MC4R ag barr inactive, m5-HT2A agonist inactive, MC4R antagonist inactive, EBI2 antag conf inactive, EBI2 ag inactive and bGal counter inactive.
Screening CCOc1ccc(-c2nc(N)ncc2-c2ccc(OC)cc2)c(O)c1 returned EBI2 block 68.6, MC4R ag barr inactive, m5-HT2A agonist inactive, MC4R antagonist inactive, EBI2 antag conf inactive, EBI2 ag inactive and bGal counter inactive.
COC(=O)c1cc(S(=O)(=O)N2CCN(c3ccc(C(C)=O)cc3)CC2)cn1C was read as EBI2 block inactive, MC4R ag barr inactive, m5-HT2A agonist inactive and MC4R antagonist inactive.
COc1ccccc1N1CCN(C(=O)c2cc3c(s2)-c2ccccc2OC3)CC1 was read as EBI2 block 84.9, MC4R ag barr inactive, m5-HT2A agonist inactive, MC4R antagonist inactive, EBI2 antag conf 82.4, EBI2 ag inactive and bGal counter inactive.
COc1ccc(CNC(=O)c2nc(S(=O)(=O)Cc3ccccc3)ncc2Cl)cc1 was read as EBI2 block inactive, MC4R ag barr inactive, m5-HT2A agonist inactive and MC4R antagonist inactive.
O=C(c1cc2cc(Cl)ccc2[nH]1)N1CCN(c2ccccc2F)CC1 was read as EBI2 block 85.2, MC4R ag barr inactive, m5-HT2A agonist inactive, MC4R antagonist inactive, EBI2 antag conf 73.1, EBI2 ag inactive and bGal counter inactive.
For CN1CCN(C2OC(=O)c3ccccc32)CC1 (configuration not stated) the results were EBI2 block inactive, MC4R ag barr inactive, m5-HT2A agonist inactive and MC4R antagonist inactive.
`O=C(NCCN1CCN(C(=O)c2ccc(Br)cc2)CC1)c1ccc(Br)cc1` gave EBI2 block 43.7, MC4R ag barr inactive, m5-HT2A agonist inactive, MC4R antagonist inactive, EBI2 antag conf inactive, EBI2 ag inactive and bGal counter inactive.
CCN(CC)Cc1nc2nc(Cl)c(Cl)nc2[nH]1 was read as EBI2 block inactive, MC4R ag barr inactive, m5-HT2A agonist inactive and MC4R antagonist inactive.
Cc1ccc(C2=CC(=O)C[C@H](c3ccc4c(c3)OCO4)C2)cc1 was read as EBI2 block 48, MC4R ag barr inactive, m5-HT2A agonist inactive, MC4R antagonist inactive, EBI2 antag conf inactive, EBI2 ag inactive and bGal counter inactive.
`CCOC(=O)[C@]12CCCC=C1N(Cc1cccc3ccccc13)C(=O)[C@H](CC(=O)NCCc1ccccc1OC)C2` gave EBI2 block inactive and m5-HT2A agonist inactive.
For CCCNC(=O)c1cc(C2CCCN(C(=O)C3CC3)C2)on1 (configuration not stated) the results were EBI2 block inactive, MC4R ag barr inactive, m5-HT2A agonist inactive and MC4R antagonist inactive.
`COc1ccc(OCC(=O)N2CCN(S(=O)(=O)c3ccc(Cl)cc3)CC2)cc1` gave EBI2 block 71, MC4R ag barr inactive, m5-HT2A agonist inactive, MC4R antagonist inactive, EBI2 antag conf 58, EBI2 ag inactive and bGal counter inactive.
